Compound activity from PubChem.
SKBR3 24h inh = SK-BR-3 proliferation inhibitors. SK-BR-3 viability, CellTiter-Glo ATP luminescence, 24 h; active compounds read low. viability, % at 10 µM. 0.47% of 41,000 active;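 active = viability at or below the median of all test compounds minus 3 SD, in both replicates if run twice, cut at about 45% in these data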;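 also: 100% = median untreated cell wells and 0% = median positive control drug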
HEK293 NFkB inh = inhibitors of the PMA/ionomycin-induced NF-kB reporter in HEK293 cells; 0.21% of 62,000 active; HEK-293 NF-kB luciferase reporter, luminescence; AID 465; inhibition, % at 3 µM;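 active = inhibition above the mean of all tested compounds plus 3 SD, cut at about 40% in these data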;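 also: 0% = stimulated DMSO wells and 100% = 10 µM reference inhibitor 5653914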
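Material: HEK-293 cells with stable firefly luciferase reporter driven by four HIV NF-kB elements / Also added: PMA plus ionomycin mix as NF-kB-activating stimulus / Compound dosing: 3 µM once, 0.30% DMSO / Times: 1 h pretreatment, 16 h stimulation, 37 °C / Signal: luminescence / Evaluation: per-plate % inhibition versus controls / Benchmarks: DMSO and 10 µM reference inhibitor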
HER2 expr 66K = inhibitors of human Her2 kinase expression; P04626; SKBR-3 HER2 protein level, AlphaScreen, 18-24 h; active compounds read low; HER2 level % of control, % at 10 µM; 0.69% of 65,000 active; AID 645;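 active = HER2 level under 5% of the carrier-only control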;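 also: 100% = DMSO carrier and 0% = 500 nM PU-H71 HSP90 inhibitor; lower value means stronger loss of Her2 protein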
Target sequence (P04626 whole entry, looked up): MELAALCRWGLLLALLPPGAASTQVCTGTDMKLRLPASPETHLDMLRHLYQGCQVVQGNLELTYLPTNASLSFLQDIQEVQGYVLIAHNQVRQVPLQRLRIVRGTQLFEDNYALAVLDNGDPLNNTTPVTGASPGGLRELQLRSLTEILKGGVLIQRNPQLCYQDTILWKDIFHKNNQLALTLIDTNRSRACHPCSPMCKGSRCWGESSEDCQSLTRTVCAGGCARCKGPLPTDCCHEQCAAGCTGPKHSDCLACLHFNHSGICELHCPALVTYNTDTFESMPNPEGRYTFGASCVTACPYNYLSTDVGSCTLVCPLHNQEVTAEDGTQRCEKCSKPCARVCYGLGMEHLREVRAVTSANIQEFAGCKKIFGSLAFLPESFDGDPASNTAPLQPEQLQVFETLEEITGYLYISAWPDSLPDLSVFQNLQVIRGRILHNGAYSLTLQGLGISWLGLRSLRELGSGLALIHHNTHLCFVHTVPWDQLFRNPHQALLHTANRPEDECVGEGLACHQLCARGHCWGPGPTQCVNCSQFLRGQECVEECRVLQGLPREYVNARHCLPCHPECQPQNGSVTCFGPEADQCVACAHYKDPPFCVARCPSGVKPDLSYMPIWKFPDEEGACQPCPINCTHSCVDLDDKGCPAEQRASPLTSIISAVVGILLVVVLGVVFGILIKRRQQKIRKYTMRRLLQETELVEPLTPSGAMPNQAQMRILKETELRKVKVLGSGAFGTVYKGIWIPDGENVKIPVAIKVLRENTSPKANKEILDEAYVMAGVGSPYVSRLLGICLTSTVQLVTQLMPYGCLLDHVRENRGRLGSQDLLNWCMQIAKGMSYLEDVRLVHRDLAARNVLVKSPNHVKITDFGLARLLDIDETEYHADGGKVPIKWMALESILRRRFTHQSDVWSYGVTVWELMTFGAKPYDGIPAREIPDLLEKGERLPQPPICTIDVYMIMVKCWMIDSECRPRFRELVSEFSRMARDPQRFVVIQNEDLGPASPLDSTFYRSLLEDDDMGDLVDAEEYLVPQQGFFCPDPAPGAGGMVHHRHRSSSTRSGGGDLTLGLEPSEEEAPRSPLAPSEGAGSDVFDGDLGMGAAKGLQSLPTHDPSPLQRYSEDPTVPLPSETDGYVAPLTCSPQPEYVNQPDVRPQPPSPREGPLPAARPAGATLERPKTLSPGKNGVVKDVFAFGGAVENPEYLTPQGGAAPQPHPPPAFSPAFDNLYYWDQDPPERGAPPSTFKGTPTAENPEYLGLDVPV
Jurkat viability = cytotoxic compounds reducing Jurkat cell viability. 1.2% of 56,000 active. Jurkat E6.1 viability, ATP luminescence, 48 h. inhibition, % at 4 µM;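 active = inhibition above the mean inhibition of all tested compounds plus 3 SD, cut at about 28% in these data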
Active calls of the source: *; · = no result given. Compounds with a hit are over-represented: about 2% of the library has one in this group of screens.

SMILES	SKBR3 24h inh	HEK293 NFkB inh	HER2 expr 66K	Jurkat viability
CCOc1ccc2nc(N3CCC(C(=O)N4CCN(c5ncccn5)CC4)CC3)sc2c1	·	9	100	-3
COc1ccc(-n2c3c(cc(C(=O)Nc4ccc5c(c4)C(=O)NC5=O)c2=O)C(=O)CCC3)cc1	114	21	91	0
CCCSC1=N/C(=C\C=C\c2ccco2)C(=O)S1	·	17	-3.4*	-2
Cc1cc(NO)nc(-c2ccc(Br)cc2)n1	·	-20	97	34*
Cn1cnc2c(sc3nc(N4CCOCC4)c4c(c32)CC(C)(C)OC4)c1=O	·	9	96	-1
CC1CCCN(CC(=O)Nc2ccc(S(=O)(=O)NC3CCCCC3)cc2)C1 (stereo unspecified)	76	20	121	-2
CCCc1cc(=O)n2[nH]c(-c3ccc(Br)cc3)cc2n1	74	-36	74	-6
CCOc1ccc(OCc2cccc(C(=O)O)c2)cc1	95	97*	111	12
CCCCOc1ncnc2c1[nH]c1ccc(F)cc12	97	19	65	61*
CCn1c(CNc2cccc(Cl)c2)nnc1SCc1ccccc1	37*	4	113	3
COCCn1c(SCC(=O)NCc2ccc3c(c2)OCO3)nnc1-c1c[nH]c2ccccc12	·	6	80	-3
Nc1c(S(=O)(=O)c2ccccc2)c2nc3ccccc3nc2n1/N=C/c1cccc(O)c1	94	11	-28*	-5
CC1=CC(C)(C)Nc2ccc(OC(=O)CN3C(=O)CCC3=O)cc21	·	40*	140	-3
O=C(CNC(=O)Cn1ccc2ccccc2c1=O)NCCCN1CCCCCC1	85	-1	126	·
[O-][n+]1onc2c1CCc1nnc(-c3ccccc3)cc1-2	69	-8	61	2
CCOCCCNC(=O)C(NC(=O)CC1NC(=O)NC1=O)c1ccc(Cl)cc1 (stereo unspecified)	44*	5	98	·
CCCn1c(C)nc2c(c1=O)c1nc3ccccc3nc1n2-c1ccc2c(c1)OCCO2	114	11	95	4
COc1cccc(C2=CC(c3ccccc3)n3ncnc3N2)c1 (stereo unspecified)	77	·	83	·
COc1cccc(C(=O)/C=C/Nc2cc(C)ccc2O)c1	102	-1	93	64*
Cc1cccc(NC(=O)c2cc(-c3ccco3)nc3ccccc23)n1	·	18	83	5
CC1CCCN(S(=O)(=O)c2ccc(C(=O)Nc3nnc(-c4ccccc4Cl)o3)cc2)C1 (stereo unspecified)	112	3	63	2
COc1ccc(-n2ncc3c(N4CCCCC4)ncnc32)cc1	·	58*	86	5
Cc1ccccc1NS(=O)(=O)c1ccc2[nH]cc(C(=O)N(C)Cc3ccco3)c(=O)c2c1	·	-1	108	2
O=C(NC1CCCCC1)NC1(C(=O)NCCCN2CCOCC2)CCCCC1	·	12	119	-4
CN1CCN(c2nc3c(c(=O)[nH]c(=O)n3C)n2CCSc2ncccn2)CC1	124	24	203	6
SMILES	SKBR3 24h inh	HEK293 NFkB inh	HER2 expr 66K	Jurkat viability
COCc1nnc(NC(=O)c2ccc(S(=O)(=O)N3CCCCCC3)cc2)o1	47	18	70	-2
CC1CCCN(C(=O)Cn2c(-c3nonc3N)nc3ccccc32)C1 (stereo unspecified)	94	20	-24*	1
CC1=CC(C)(C)Nc2ccc(OC(=O)c3ccco3)cc21	14*	45*	-20*	58*
Cn1c(C(=O)O)c(CC(=O)Nc2ccccc2F)c2ccccc21	30*	29	75	6
COc1ccc(CCNC(=O)CCSc2nc(-c3ccco3)cc(C(F)(F)F)n2)cc1OC	81	4	76	3
CC(=O)c1c(C)[nH]c(C(=O)OCCCCN2C(=O)c3ccccc3C2=O)c1C	·	31	86	67*
CC(=O)Nc1ccc(S(=O)(=O)n2cnc3cc(C)c(C)cc32)cc1	66	-5	109	28*
CCCn1c(NC(=O)C2CCN(S(=O)(=O)c3cccs3)CC2)nc2ccccc21	·	10	46	84*
COc1ccc(NS(=O)(=O)c2ccc3c(c2)oc(=O)n3C)c(OC)c1	·	9	102	-1
CC(=O)c1cc2c(cc1NS(=O)(=O)c1ccc3c(c1)OCCO3)OCO2	104	19	108	-5
CCOc1ccccc1N1CCN(Cc2ccc(OC)c(OC)c2OC)CC1	99	11	69	8
Cc1nnc2n(-c3ccccc3)c(=O)c3c4c(sc3n12)CCCC4	83	·	97	·
c1ccc(-c2noc(-c3ccc4ccccc4c3)n2)nc1	111	75*	62	13
CC(C)CCn1c(SCC(=O)OCn2nnc3ccccc3c2=O)nc2ccccc2c1=O	·	20	112	-6
c1ccc(-c2noc(-c3ccc4c(c3)OCO4)n2)nc1	84	41*	100	41*
N#Cc1c(NC(=O)CSc2ncn[nH]2)sc2c1CCCCC2	106	54*	41	19
O=C(NCc1ccco1)c1ccc(=O)oc1	86	·	106	·
CCCCn1c(SCC(=O)c2ccc(OC)cc2OC)nc2cc(S(N)(=O)=O)ccc21	·	7	97	5
COc1cc(C(=O)N2CCN(c3ncnc4sc(C)c(C)c34)CC2)cc(OC)c1OC	81	26	88	76*
CCCCOc1ncnc2c1[nH]c1ccccc12	86	34	91	76*
CCN(CC)S(=O)(=O)c1cc(C(=O)Nc2ccncc2)ccc1Cl	·	17	80	48*
Cc1cccc(N(CC(=O)NCc2ccc3c(c2)OCO3)C(=O)CCC(=O)Nc2ccccn2)c1	56	8	-30*	-5
CCOC(=O)N1CCC(n2c(=S)[nH]c3cc(OCC)c(OCC)cc3c2=O)CC1	·	10	0.2*	·
O=C(Nc1nccs1)C1C2/C=C\CCCCC21 (stereo unspecified)	81	-1	-28*	10
CCCN(CCC)C(=O)CSc1nc2ccccc2c(=O)n1C1CCCC1	·	20	47	4
SMILES	SKBR3 24h inh	HEK293 NFkB inh	HER2 expr 66K	Jurkat viability
Oc1ccc(N=Cc2ccc(O)c(O)c2)cc1	·	11	73	34*
N=c1c2c(n(Cc3ccc(Cl)cc3)c3c1CCC3)CCC2	70	22	61	88*
O=C(Nc1ccc2c(c1)OCCO2)c1ccc2nccnc2c1	98	-8	125	3
Cc1ccc(S(=O)(=O)N2CCCCC2)cc1C(=O)Nc1ncn[nH]1	·	0	104	-6
CC(=O)Nc1ccc(S(=O)(=O)n2nc(C)cc2C)cc1	127	16	76	1
CC1CCc2sc3ncnc(N4CCOCC4)c3c2C1 (stereo unspecified)	71	5	153	6
CC(=O)c1c(C)[nH]c(C(=O)N2CCN(C(=O)c3ccco3)CC2)c1C	·	8	114	3
COc1cc(CN2CCN(c3cccc(Cl)c3)CC2)cc(OC)c1OC	98	21	69	81*
COc1cccc(C2CC(=O)Nc3cc4c(cc32)OCCO4)c1OC(C)C (stereo unspecified)	·	10	68	10
COc1ccc(Cl)cc1NC(=O)CN1CCC(n2nnc3cc(F)ccc32)CC1	134	11	93	-1
